From PubChem
Hits are enriched below; roughly 3.2% of the tested compounds scored in any of these assays.
HIV Rev-RRE inh = HIV Rev-RRE protein-RNA interaction inhibition; inhibition, % at 8 µM; hit rate 0.79% among 97,000; P05866; Rev peptide-RRE RNA binding, FRET;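 active means inhibition above the screen-wide mean plus 3 SD, cut at about 35% in these data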
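Assay system: labelled RRE RNA duplex and labelled Rev peptide / Medium: HEPES pH 7.5 salt buffer with EDTA / Reagent: labelled Rev peptide / Schedule: 5 + 15 min at 25 °C / Signal: FRET, excitation 480 nm, emission 540 nm donor and 671 nm acceptor / Benchmarks: DMSO and neomycin B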
FAK blocker = blocks human focal adhesion kinase activity; biochemical FAK kinase activity assay; inhibition, %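 (tested at 7 µM)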; hit rate 0.84% among 97,000; AID 727; in the data active means inhibition above about 19%
Target sequence (Q05397 whole entry, looked up): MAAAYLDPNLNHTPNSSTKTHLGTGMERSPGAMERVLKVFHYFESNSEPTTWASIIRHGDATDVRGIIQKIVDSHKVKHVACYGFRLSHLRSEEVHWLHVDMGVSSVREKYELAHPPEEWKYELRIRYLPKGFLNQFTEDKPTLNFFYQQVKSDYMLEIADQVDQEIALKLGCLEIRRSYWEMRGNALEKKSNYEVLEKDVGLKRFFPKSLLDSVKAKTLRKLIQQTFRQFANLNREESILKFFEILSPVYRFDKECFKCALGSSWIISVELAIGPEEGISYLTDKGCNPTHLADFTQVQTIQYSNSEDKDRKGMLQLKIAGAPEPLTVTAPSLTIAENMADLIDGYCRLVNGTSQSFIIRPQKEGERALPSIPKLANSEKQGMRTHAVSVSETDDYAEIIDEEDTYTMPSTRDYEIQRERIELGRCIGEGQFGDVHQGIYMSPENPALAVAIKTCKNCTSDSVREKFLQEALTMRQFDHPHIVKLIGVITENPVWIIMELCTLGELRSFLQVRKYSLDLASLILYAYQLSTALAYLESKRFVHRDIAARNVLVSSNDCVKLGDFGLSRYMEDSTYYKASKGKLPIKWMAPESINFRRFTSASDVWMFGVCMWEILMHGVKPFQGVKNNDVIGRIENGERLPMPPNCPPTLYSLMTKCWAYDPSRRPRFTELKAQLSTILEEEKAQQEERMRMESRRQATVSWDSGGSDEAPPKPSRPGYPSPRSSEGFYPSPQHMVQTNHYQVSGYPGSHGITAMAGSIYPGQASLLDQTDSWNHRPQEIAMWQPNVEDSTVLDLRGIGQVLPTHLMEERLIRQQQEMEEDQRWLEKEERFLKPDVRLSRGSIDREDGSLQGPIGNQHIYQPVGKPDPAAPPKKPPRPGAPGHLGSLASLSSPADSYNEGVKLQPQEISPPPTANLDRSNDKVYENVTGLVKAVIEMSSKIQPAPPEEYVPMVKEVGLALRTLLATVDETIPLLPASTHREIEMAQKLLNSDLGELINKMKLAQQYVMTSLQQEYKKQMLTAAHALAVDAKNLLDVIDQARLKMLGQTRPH
PLK1 PBD inh = Plk1 (human) PBD binding inhibition. P53350. Plk1 PBD phosphopeptide binding, fluorescence polarization. inhibition, %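 (tested at about 20 µM)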. hit rate 0.13% among 97,000. AID 693; in the data active means inhibition above about 34%, passing the limit was not always enough
DAT uptake mod = human DAT dopamine uptake with cocaine, either direction; LLC-PK1 hDAT cells, [14C]-dopamine uptake with cocaine IC80; actives deviate in either direction; B-score at 10 µM; hit rate 1.3% among 110,000; AID 449768; Q01959;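 active means Z score or B-score, a plate-position-corrected score, falls beyond the plate's 99.7% confidence bounds, in either direction; inactive means both scores lie inside the 99.7% bounds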
EphB4 ephrin blk = blocks human EphB4 binding to ephrin-B2. EphB4 LBD / TNYL-RAW-Alexa532 peptide, fluorescence polarization. inhibition, % at 7 µM. P54760. hit rate 0.15% among 97,000. AID 720;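 active means inhibition above the screen-wide mean inhibition plus 3 SD, cut at about 15% in these data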
PLK1 kinase inh = blocks human PLK1 kinase activity; P53350; recombinant PLK1 kinase, TR-FRET peptide phosphorylation; inhibition, % at 10 µM; hit rate 0.53% among 97,000; AID 619;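 active means inhibition of 50% or more in the single-concentration screen; inactive means inhibition below 50%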
Hits are given with their value; - = inactive; . = no result given; [ ] = remark or other dose.

SMILES	HIV Rev-RRE inh	FAK blocker	PLK1 PBD inh	DAT uptake mod	EphB4 ephrin blk	PLK1 kinase inh
COCCCNC(=O)C1C2C=CC3(CN(Cc4ccc(C)cc4)C(=O)C13)O2 (stereo unspecified)	-	-	-	-	-	-
Cn1cccc1Cc1nnc(SCC(=O)Nc2ccccc2F)n1CCc1ccccc1	-	-	-	-	-	-
COc1ccc(N2CCN(C(=O)NC34CC5CC(CC(C5)C3)C4)CC2)cc1	-	-	-	-7.6	-	-
COc1cc2c(cc1OC)C1=C(C#N)CN(CC(=O)O)CN1CC2	-	-	-	.	-	61
Cc1ccc(CN2CC34C=CC(O3)C(C(=O)NCc3ccc5c(c3)OCO5)C4C2=O)cc1 (stereo unspecified)	-	-	-	-8.1	-	-
COC(=O)c1ccc(NC(=O)CN2CCN(c3ccc(Cl)cc3)CC2)cc1	.	.	.	-	.	.
COC(=O)C1=C[C@@H](C(=O)OC)[C@@H]2C3=C(C(=O)[C@@]2(C)NC(=O)c2ccccc2)[C@H](C)n2c(=O)n(C)c(=O)n2[C@@H]3C1	.	.	.	-	.	.
CN(C)c1ccc(C=Nc2ccc(N(C)C)cc2)cc1	-	-	-	-	-	-
Cc1ccc(-n2nc3c(c2NC(=O)c2c(-c4ccccc4Cl)noc2C)CSC3)cc1	-	-	-	3.03	-	-
Cc1oc(-c2ccc(Cl)cc2)nc1CN1CCC(C(=O)N2CCc3ccccc3C2)CC1	-	-	-	2.64	-	-
Cc1ccccc1NC(=O)CN1C(=O)S/C(=C\c2cccn2-c2cccc(C(=O)O)c2)C1=O	-	-	-	-	-	-
Cc1cccc(OCC(=O)Nc2ccc(N3CCN(C(=O)c4ccco4)CC3)cc2)c1	-	-	-	-	-	-
N=c1c2c(n(Cc3ccc(Cl)cc3)c3c1CCC3)CCC2	-	-	-	-6.7	-	-
Fc1ccc(-c2nnc(-n3nnc4ccccc43)c3ccccc23)cc1	-	-	-	-	-	-
Cc1ccc(C2/C(=C(\O)c3cnn(-c4ccccc4)c3C)C(=O)C(=O)N2CCN(C)C)o1 (stereo unspecified)	-	-	-	-2.35	-	-
COC(=O)COc1cccc2c(=O)n(CC(=O)N3CCCc4ccccc43)ccc12	-	-	-	-	-	-
Cc1cccc(-c2nnc(SCC#N)n2-c2ccccc2)c1	-	-	-	-	-	-
O=C(Nc1nnc(-c2cccs2)o1)c1cccc(C(F)(F)F)c1	-	-	-	-	-	61
CC(C)C[C@H](NC(=O)c1nc[nH]c1C(=O)N1CCN(C(=O)OC(C)(C)C)CC1)C(=O)OCc1ccccc1	.	.	.	-	.	.
O=c1nc(/C=C/c2ccc(-c3ccc(F)cc3)o2)cc(C(F)(F)F)[nH]1	116[fluorescence artefact?]	-	-	-	-	-
CN(Cc1ccccc1)S(=O)(=O)c1ccc(NC(=O)C2CCCO2)cc1 (stereo unspecified)	.	.	.	-	.	.
O=C(Cc1ccc(Cl)cc1)Nc1ccc(N2CCN(C(=O)c3ccco3)CC2)cc1	-	-	-	-	-	-
N#C/C(=C\c1ccc(Cl)cc1)c1nc2ncccc2[nH]1	-	-	-	-	-	-
CCOC(=O)c1ccccc1-c1csc(NS(=O)(=O)c2ccc(Cl)cc2)n1	-	-	-	-4.8	-	-
CCOC(=O)C1=C(N)c2ccccc2CC1C(C)C (stereo unspecified)	-	-	-	-	-	-
SMILES	HIV Rev-RRE inh	FAK blocker	PLK1 PBD inh	DAT uptake mod	EphB4 ephrin blk	PLK1 kinase inh
COc1cc(N2CCCC2)c(OC)cc1/C=C(/C#N)c1cccc(F)c1	117[fluorescence artefact?]	-	-	-	-	-
C=CCc1c(C)c(C#N)c2nc3ccccc3n2c1NCCN(C)C	-	-	-	2.7	-	-
Cc1ccc2nc(-c3ccc(SCC(=O)O)nc3)[nH]c2c1	-	-	-	-	-	-
CCOc1ccc(C2C=C(c3ccc(F)cc3)Nc3ncnn32)cc1 (stereo unspecified)	57.1	-	-	-	-	-
CN1CCc2c(sc3nc(SCC(=O)N4CCOCC4)nc(N)c23)C1	.	.	.	-	.	.
Cc1ccc(-c2nc(CS(=O)(=O)CC(=O)NC3CCCCC3C)c(C)o2)cc1 (stereo unspecified)	-	-	-	-	-	53.5
CCCCC1=CC2=CC(=O)C(C)(OC(=O)CC)C(=O)C2=CN1CC(C)C (stereo unspecified)	.	.	.	-	.	.
N#Cc1sc2nc3c(c(-c4cccnc4)c2c1N)CCC3	-	-	-	-	-	-
CCN1CCN(CC(=O)N2c3ccccc3CC2C)CC1 (stereo unspecified)	-	-	-	-	-	-
NC(=O)C1CCCN(S(=O)(=O)c2ccc(Br)cc2)C1 (stereo unspecified)	-	-	-	-	-	-
Cc1cc(C)c(NC(=O)c2ccc(CN3CCc4ccccc4C3)cc2)c(C)c1	-	-	-	-	-	-
CC1(c2nnc(-c3ccc(Cl)cc3)o2)CC(c2cccnc2)=NO1 (stereo unspecified)	.	.	.	-	.	.
COc1cc(-c2cc(C(=O)N3CCN(c4ccccn4)CC3)c3ccccc3n2)cc(OC)c1OC	-	-	-	3.7	-	-
CCCN(CCC)C(=O)CC(c1ccccc1)c1cc(Br)ccc1O (stereo unspecified)	-	-	-	-	-	-
CCCCCCc1cc2cc(C(N)=O)c(=N)oc2cc1O	87.0[fluorescence artefact?]	-	-	-	-	-
COc1ccc(Cl)cc1CN1CCN(c2nc(C)cc(C)c2C#N)CC1	40	-	-	-	-	62
Cn1cccc1Cc1nnc(SCC(=O)Nc2ccc(Cl)cc2)n1-c1ccc(F)cc1	.	.	.	2.8	.	.
COc1cccc(/C=N\NC(=O)c2sc(N)nc2C)c1OC	-	-	-	-	-	-
Cc1ccc(/C=N/NC(=O)CCCOc2ccc(Cl)cc2Cl)cc1[N+](=O)[O-]	-	-	-	-	-	-
CC(C)N1CC(C(=O)O)CC1=O (stereo unspecified)	-	-	-	-	-	-
C=CCn1c(=S)[nH]c2nc3c(cc2c1=O)CCCC3	-	-	-	15	-	-
Cc1ccccc1-n1c(SCc2c(C)noc2C)nnc1-c1cccnc1	55	-	-	-	-	-
CC(CN(C)Cc1ccccc1)OC(=O)C1COc2ccccc2O1 (stereo unspecified)	-	-	-	-	-	62
CCCNC(=O)N1C2=NC(C(=O)OC)=C(C(=O)OC)[C@@H]3N(Cc4ccccc4)c4ccccc4[C@]23C[C@H]1CO	.	.	.	-	.	.
CC1(C)Cc2c(sc3c2c(=N)n(Cc2ccco2)c(=O)n3CC(=O)Nc2ccc(Cl)cc2)CO1	.	.	.	2.04	.	.
COc1ccc(C2CC(C(F)(F)F)n3nc(C(=O)NCc4cn(C)nc4C)c(Cl)c3N2)cc1 (stereo unspecified)	-	-	-	-	-	-
CC(=O)Nc1ccc(SCC(=O)OCC(=O)NC(=O)NCc2ccco2)cc1	-	-	-	.	16	-
Cc1cc(C)c(C#N)c(N2CCN(CCOc3ccc(Cl)cc3)CC2)n1	-	-	-	-	-	-
